ChEMBL document CHEMBL1926651, “Design, synthesis, antiviral and cytostatic evaluation of novel isoxazolidine nucleotide analogues with a 1,2,3-triazole linker” (Eur J Med Chem, 2012)
Calls of active or inactive are those of the source. The calls are words filed in the database; no cut-off is given here.

Experiments:
Vaccinia virus = assay: Antiviral activity against Vaccinia virus infected in human HEL cells assessed as inhibition of viral plaque formation at 250 uM; assay type: functional, organism-based; details: Orthopoxvirus vaccinia
How it was run: (§1)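 Confluent host cell monolayers were inoculated with 100 CCID50 of virus in the presence of test compound at serial dilutions (250, 50, 10, … μM). Viral cytopathicity was scored once it reached completion in untreated virus-infected controls.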

Human alphaherpesvirus 2 = assay: Antiviral activity against Herpes simplex virus 2 G infected in human HEL cells assessed as inhibition of viral plaque formation at 250 uM; assay type: functional, organism-based; details: strain G
[1] = tested on: Vesicular stomatitis virus; assay: Antiviral activity against Vesicular stomatitis virus infected in human HEL cells assessed as inhibition of viral plaque formation at 250 uM; assay type: functional, organism-based; how it was run: as §1
[2] = tested on: Mammalian orthoreovirus 1; assay: Antiviral activity against Reovirus-1 infected in african green monkey Vero cells assessed as inhibition of viral plaque formation at 250 uM; assay type: functional, organism-based; how it was run: as §1
HEL = assay: Cytotoxicity against human HEL cells 3 days by coulter counting; assay type: functional; details: 72 h
How it was run: (§2)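 Cells were suspended at 300,000–500,000 cells/mL and added 1:1 to compound dilutions. Incubation was at 37 °C, 2 days for L1210 and 3 days for CEM, HeLa and HEL. Cells were counted with a Coulter counter. CC50 is the concentration inhibiting cell proliferation by 50%.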

[3] = tested on: Vesicular stomatitis virus; assay: Antiviral activity against Vesicular stomatitis virus infected in human Hela cells assessed as inhibition of viral plaque formation at 250 uM; assay type: functional, organism-based
HeLa = assay: Cytotoxicity against human HeLa cells 3 days by coulter counting; assay type: functional; details: 72 h; how it was run: as §2
[4] = tested on: Human immunodeficiency virus 2; assay: Antiviral activity against Human immunodeficiency virus 2 infected in human CEM cells assessed as inhibition of virus-induced giant cell formation after 4 days by microscopic analysis; assay type: functional, organism-based; details: CCRF-CEM
How it was run: (§3)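 CEM cells at about 3 × 10⁵ cells/cm³ were infected with 100 CCID50/mL of HIV-1(IIIB) or HIV-2(ROD), then seeded into wells holding test compound dilutions. After 4 days at 37 °C, virus-induced giant cell formation was scored microscopically.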

Sindbis virus = assay: Antiviral activity against Sindbis virus infected in african green monkey Vero cells assessed as inhibition of viral plaque formation at 250 uM; assay type: functional, organism-based; how it was run: as §1
Human betaherpesvirus 5 [5] = assay: Antiviral activity against Human cytomegalovirus AD169 infected in human HEL cells assessed as inhibition of viral plaque formation at 250 uM; assay type: functional, organism-based
[6] = tested on: Respiratory syncytial virus; assay: Antiviral activity against Respiratory syncytial virus infected in human HeLa cells assessed as inhibition of viral plaque formation at 250 uM; assay type: functional, organism-based; how it was run: as §1
Human alphaherpesvirus 1 [7] = assay: Antiviral activity against thymidine kinase-deficient acv-resistant Herpes simplex virus 1 KOS infected in human HEL cells assessed as inhibition of viral plaque formation at 250 uM; assay type: functional, organism-based
[8] = tested on: Human immunodeficiency virus 1; assay: Antiviral activity against Human immunodeficiency virus 1 infected in human CEM cells assessed as inhibition of virus-induced giant cell formation after 4 days by microscopic analysis; assay type: functional, organism-based; details: CCRF-CEM; how it was run: as §3
Coxsackievirus B4 [9] = assay: Antiviral activity against Coxsackievirus B4 infected in human HeLa cells assessed as inhibition of viral plaque formation at 250 uM; assay type: functional, organism-based; how it was run: as §1
Human alphaherpesvirus 3 [10] = assay: Antiviral activity against thymidine kinase-positive Varicella Zoster virus Oka infected in human HEL cells assessed as inhibition of viral plaque formation at 250 uM; assay type: functional, cell-based; details: strain Oka vaccine
Punta Toro virus = assay: Antiviral activity against Punta Toro virus infected in african green monkey Vero cells assessed as inhibition of viral plaque formation at 250 uM; assay type: functional, organism-based
Human respirovirus 3 = assay: Antiviral activity against Parainfluenza-3 virus infected in african green monkey Vero cells assessed as inhibition of viral plaque formation at 250 uM; assay type: functional, organism-based; how it was run: as §1
L1210 = assay: Cytotoxicity against mouse L1210 cells 2 days by coulter counting; assay type: functional; details: L1210, 48 h; how it was run: as §2
Coxsackievirus B4 [11] = assay: Antiviral activity against Coxsackievirus B4 infected in african green monkey Vero cells assessed as inhibition of viral plaque formation at 250 uM; assay type: functional, organism-based; how it was run: as §1
Feline coronavirus = assay: Antiviral activity against Feline coronavirus infected in CrFK cells assessed as inhibition of viral plaque formation at 250 uM; assay type: functional, organism-based; how it was run: as §1
CCRF-CEM = assay: Cytotoxicity against human CEM cells 3 days by coulter counting; assay type: functional; details: 72 h; how it was run: as §2
Human alphaherpesvirus 3 [12] = assay: Antiviral activity against thymidine kinase-deficient Varicella Zoster virus 07/1 infected in human HEL cells assessed as inhibition of viral plaque formation at 250 uM; assay type: functional, organism-based
Human alphaherpesvirus 1 [13] = assay: Antiviral activity against Herpes simplex virus 1 KOS infected in human HEL cells assessed as inhibition of viral plaque formation at 250 uM; assay type: functional, organism-based; how it was run: as §1
Human betaherpesvirus 5 [14] = assay: Antiviral activity against Human cytomegalovirus Davis infected in human HEL cells assessed as inhibition of viral plaque formation at 250 uM; assay type: functional, organism-based
Felid alphaherpesvirus 1 = assay: Antiviral activity against Felid herpesvirus 1 infected in CrFK cells assessed as inhibition of viral plaque formation at 250 uM; assay type: functional, organism-based; how it was run: as §1

SMILES | Activity (Vaccinia virus) | Activity (Human alphaherpesvirus 2) | Activity [1] | Activity [2] | Activity [3] | Activity [4] | Activity (Sindbis virus) | Activity (Human betaherpesvirus 5 [5]) | Activity [6] | Activity (Human alphaherpesvirus 1 [7]) | Activity [8] | Activity (Coxsackievirus B4 [9]) | Activity (Human alphaherpesvirus 3 [10]) | Activity (Punta Toro virus) | Activity (Human respirovirus 3) | Activity (Coxsackievirus B4 [11]) | Activity (Feline coronavirus) | Activity (Human alphaherpesvirus 3 [12]) | Activity (Human alphaherpesvirus 1 [13]) | Activity (Human betaherpesvirus 5 [14]) | also measured
CCOP(=O)(OCC)[C@@H]1C[C@@H](n2cc(-c3nccn3C)nn2)ON1C | inactive | inactive | inactive | inactive | inactive | inactive | inactive | inactive | inactive | inactive | inactive | inactive | inactive | inactive | inactive | inactive | inactive | inactive | inactive | inactive | CC50 (HEL): > 100 µM; CC50 (HeLa): > 250 µM; CC50 (L1210): ≥ 250 µM; CC50 (CCRF-CEM): > 250 µM; Activity (Felid alphaherpesvirus 1): inactive
CCOP(=O)(OCC)[C@@H]1C[C@H](n2cc(-c3nccn3C)nn2)ON1C | inactive | inactive | inactive | inactive | inactive | inactive | inactive | inactive | inactive | inactive | inactive | inactive | inactive | inactive | inactive | inactive | inactive | inactive | inactive | inactive | CC50 (HEL): > 100 µM; CC50 (HeLa): > 250 µM; CC50 (L1210): ≥ 250 µM; CC50 (CCRF-CEM): > 250 µM; Activity (Felid alphaherpesvirus 1): inactive
CCOC(=O)C1=C[C@@H](OC(CC)CC)[C@H](NC(C)=O)[C@@H](N)C1 | inactive | inactive | inactive | inactive | inactive | inactive | inactive | inactive | inactive | inactive | inactive | inactive | inactive | inactive | inactive | inactive | inactive | inactive | inactive | inactive | Activity (Felid alphaherpesvirus 1): inactive
NC(=O)c1ncn([C@@H]2O[C@H](CO)[C@@H](O)[C@H]2O)n1 | inactive | inactive | inactive | inactive | inactive | inactive | inactive | inactive | inactive | inactive | inactive | inactive | inactive | inactive | inactive | inactive | inactive | inactive | inactive | inactive | Activity (Felid alphaherpesvirus 1): inactive
CCOP(=O)(OCC)[C@@H]1C[C@@H](n2cc(Cn3cnc4c(N)ncnc43)nn2)ON1C (racemic) | inactive | inactive | inactive | inactive | inactive | inactive | inactive | inactive | inactive | inactive | inactive | inactive | inactive | inactive | inactive | inactive | inactive | inactive | inactive | inactive | CC50 (HEL): > 100 µM; CC50 (HeLa): > 250 µM; CC50 (L1210): 140 µM; CC50 (CCRF-CEM): > 250 µM; Activity (Felid alphaherpesvirus 1): inactive
CCOP(=O)(OCC)[C@@H]1C[C@H](n2cc(Cn3ccc(=O)[nH]c3=O)nn2)ON1C (racemic) | inactive | inactive | inactive | inactive | inactive | inactive | inactive | inactive | inactive | inactive | inactive | inactive | inactive | inactive | inactive | inactive | inactive | inactive | inactive | inactive | CC50 (HEL): > 100 µM; CC50 (HeLa): > 250 µM; CC50 (L1210): 235 µM; CC50 (CCRF-CEM): > 250 µM; Activity (Felid alphaherpesvirus 1): inactive
CCOP(=O)(OCC)[C@@H]1C[C@H](n2cc(Cn3cc(C)c(=O)[nH]c3=O)nn2)ON1C (racemic) | inactive | inactive | inactive | inactive | inactive | inactive | inactive | inactive | inactive | inactive | inactive | inactive | inactive | inactive | inactive | inactive | inactive | inactive | inactive | inactive | CC50 (HEL): > 100 µM; CC50 (HeLa): > 250 µM; CC50 (L1210): 280 µM; CC50 (CCRF-CEM): > 250 µM; Activity (Felid alphaherpesvirus 1): inactive
CCOP(=O)(OCC)[C@@H]1C[C@@H](n2cc(Cn3ccc(=O)[nH]c3=O)nn2)ON1C (relative stereo) | inactive | inactive | inactive | inactive | inactive | inactive | inactive | inactive | inactive | inactive | inactive | inactive | inactive | inactive | inactive | inactive | inactive | inactive | inactive | inactive | CC50 (HEL): > 100 µM; CC50 (HeLa): ≥ 250 µM; CC50 (L1210): > 250 µM; CC50 (CCRF-CEM): > 250 µM; Activity (Felid alphaherpesvirus 1): inactive
